Measured values from ChEMBL document CHEMBL1123430, “Potential tumor- or organ-imaging agents. 26. Polyiodinated 2-substituted triacylglycerols as hepatographic agents” (J Med Chem, 1986).

System: Rattus norvegicus
Assay: Distribution of radioactivity of radiolabeled compound in liver of female rats 30 minutes after intravenous administration
Type: ADME, organism-based
Conditions: in vivo, 0.5 h

Which Dose does the source give for `CCC(Cc1c(I)cc(I)c(N)c1I)C(=O)O` (stereo not given) [IOPANOIC ACID] here?
Its Dose is 1.46%.

How did the Dose turn out when `Nc1c(I)cc(I)c(CC(=O)O)c1I` was run?
The Dose was 0.5%.

System: Rattus norvegicus
Assay: Polyacrylamide Gel Electrophoresis (PAGE) analysis of rat plasma 5 minutes after intravenous administration of radiolabeled compound (below albumin )
Type: functional, organism-based
Conditions: not given
Summary of the method: (§1)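 ¹²⁵I-labeled compound, radioiodinated by exchange in a pivalic acid melt, solubilized in normal saline with Tween 20 and given iv to adult female Sprague–Dawley rats (200–250 g), 5–30 μCi/animal, 3–4 rats per time point. Plasma was run on polyacrylamide gels. Gels were sectioned and gamma counted. Radioactivity per band (stacking gel, LDL, HDL, albumin, below albumin) is given as % of total applied; mean ± SEM, n = 3-5.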

With `Nc1c(I)cc(I)c(CC(=O)O)c1I` as the compound, how does the Concentration read?
The Concentration was 5.5.

System: Rattus norvegicus
Assay: Polyacrylamide Gel Electrophoresis (PAGE) analysis of rat plasma after intravenous administration of radiolabeled compound concentration of stacking gel
Type: functional, organism-based
Conditions: not given
Summary of the method: as §1

`CCC(Cc1c(I)cc(I)c(N)c1I)C(=O)O` (stereo not given) [IOPANOIC ACID] was tested. Which Concentration did it give?
Its Concentration is 3.9.

System: Rattus norvegicus
Assay: Distribution of radioactivity of radiolabeled compound in heart of female rats 30 minutes after intravenous administration
Type: ADME, organism-based
Conditions: in vivo, 0.5 h

`CCC(Cc1c(I)cc(I)c(N)c1I)C(=O)O` (stereo not given) [IOPANOIC ACID] was tested. Which Dose did it give?
Its Dose is 0.46%.

With `Nc1c(I)cc(I)c(CC(=O)O)c1I` as the compound, how does the Dose read?
Its Dose is 0.72%.

System: Rattus norvegicus
Assay: Polyacrylamide Gel Electrophoresis (PAGE) analysis of rat plasma 30 min after intravenous administration of radiolabeled compound in low density lipoprotein
Type: functional, organism-based
Conditions: not given
Summary of the method: (§2)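 Gels were sectioned and counted in a γ counter. Radioactivity in each band (stacking gel, LDL, HDL, albumin, below albumin) is expressed as a percentage of the total radioactivity applied to the gel, ± SEM, n = 3-5.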

With `Nc1c(I)cc(I)c(CC(=O)O)c1I` as the compound, how does the Concentration read?
Its Concentration is 0.4.

System: Rattus norvegicus
Assay: Distribution of radioactivity of radiolabeled compound in blood of female rats 5 minutes after intravenous administration
Type: ADME, organism-based
Conditions: in vivo

With `CCC(Cc1c(I)cc(I)c(N)c1I)C(=O)O` (stereo not given) [IOPANOIC ACID] as the compound, how does the Dose read?
Its Dose is 2.19%.

Which Dose does the source give for `Nc1c(I)cc(I)c(CC(=O)O)c1I` here?
The Dose was 5.44%.

System: Rattus norvegicus
Assay: Distribution of radioactivity of radiolabeled compound in lung of female rats 30 minutes after intravenous administration
Type: ADME, organism-based
Conditions: in vivo, 0.5 h

How did the Dose turn out when `CCC(Cc1c(I)cc(I)c(N)c1I)C(=O)O` (stereo not given) [IOPANOIC ACID] was run?
The Dose was 0.61%.

For `Nc1c(I)cc(I)c(CC(=O)O)c1I`, which Dose is on record?
The Dose was 1.07%.

System: Rattus norvegicus
Assay: Distribution of radioactivity of radiolabeled compound in blood of female rats 30 minutes after intravenous administration
Type: ADME, organism-based
Conditions: in vivo, 0.5 h

With `CCC(Cc1c(I)cc(I)c(N)c1I)C(=O)O` (stereo not given) [IOPANOIC ACID] as the compound, how does the Dose read?
Its Dose is 1.21%.

For `Nc1c(I)cc(I)c(CC(=O)O)c1I`, which Dose is on record?
The Dose was 2.41%.

System: Rattus norvegicus
Assay: Distribution of radioactivity of radiolabeled compound in kidney of female rats 5 minutes after intravenous administration
Type: ADME, organism-based
Conditions: in vivo

Which Dose does the source give for `CCC(Cc1c(I)cc(I)c(N)c1I)C(=O)O` (stereo not given) [IOPANOIC ACID] here?
Its Dose is 0.71%.

How did the Dose turn out when `Nc1c(I)cc(I)c(CC(=O)O)c1I` was run?
The Dose was 4.62%.

System: Rattus norvegicus
Assay: Polyacrylamide Gel Electrophoresis (PAGE) analysis of rat plasma 5 minutes after intravenous administration of radiolabeled compound in stacking gel
Type: functional, organism-based
Conditions: not given
Summary of the method: as §1

Which Concentration does the source give for `CCC(Cc1c(I)cc(I)c(N)c1I)C(=O)O` (stereo not given) [IOPANOIC ACID] here?
The Concentration was 0.6%.

How did the Concentration turn out when `Nc1c(I)cc(I)c(CC(=O)O)c1I` was run?
The Concentration was 1.7%.

System: Rattus norvegicus
Assay: Polyacrylamide Gel Electrophoresis (PAGE) analysis of rat plasma 5 minutes after intravenous administration of radiolabeled in stacking gel
Type: functional, organism-based
Conditions: not given
Summary of the method: as §1

How did the Concentration turn out when `Nc1c(I)cc(I)c(CC(=O)O)c1I` was run?
Its Concentration is 1.7%.

System: Rattus norvegicus
Assay: Polyacrylamide Gel Electrophoresis (PAGE) analysis of rat plasma 30 min after intravenous administration of radiolabeled compound ( below albumin)
Type: functional, organism-based
Conditions: not given
Summary of the method: as §2

`Nc1c(I)cc(I)c(CC(=O)O)c1I` was tested. Which Concentration did it give?
The Concentration was 7.

System: Rattus norvegicus
Assay: Polyacrylamide Gel Electrophoresis (PAGE) analysis of rat plasma 30 min after intravenous administration of radiolabeled compound at in high density
Type: functional, organism-based
Conditions: not given
Summary of the method: as §2

Which Concentration does the source give for `Nc1c(I)cc(I)c(CC(=O)O)c1I` here?
Its Concentration is 7.3%.

System: Rattus norvegicus
Assay: Polyacrylamide Gel Electrophoresis (PAGE) analysis of rat plasma 5 minutes after intravenous administration of radiolabeled compound in albumin
Type: functional, organism-based
Conditions: not given
Summary of the method: as §1

With `CCC(Cc1c(I)cc(I)c(N)c1I)C(=O)O` (stereo not given) [IOPANOIC ACID] as the compound, how does the Concentration read?
Its Concentration is 77.5.

System: Rattus norvegicus
Assay: Polyacrylamide Gel Electrophoresis (PAGE) analysis of rat plasma 5 minutes after intravenous administration of radiolabeled compound at in high density lipoprotein
Type: functional, organism-based
Conditions: not given
Summary of the method: as §1

How did the Concentration turn out when `Nc1c(I)cc(I)c(CC(=O)O)c1I` was run?
Its Concentration is 15.8%.

System: Rattus norvegicus
Assay: Polyacrylamide Gel Electrophoresis (PAGE) analysis of rat plasma after intravenous administration of radiolabeled compound in high density lipoprotein
Type: functional, organism-based
Conditions: not given
Summary of the method: as §1

For `CCC(Cc1c(I)cc(I)c(N)c1I)C(=O)O` (stereo not given) [IOPANOIC ACID], which Concentration is on record?
Its Concentration is 8.7%.

System: Rattus norvegicus
Assay: Polyacrylamide Gel Electrophoresis (PAGE) analysis of rat plasma after intravenous administration of radiolabeled compound at concentration of low-density lipoprotein
Type: functional, organism-based
Conditions: not given
Summary of the method: as §1

How did the Concentration turn out when `CCC(Cc1c(I)cc(I)c(N)c1I)C(=O)O` (stereo not given) [IOPANOIC ACID] was run?
Its Concentration is 2.2.

System: Rattus norvegicus
Assay: Polyacrylamide Gel Electrophoresis (PAGE) analysis of rat plasma 30 min after intravenous administration of radiolabeled compound in albumin
Type: functional, organism-based
Conditions: not given
Summary of the method: as §2

With `CCC(Cc1c(I)cc(I)c(N)c1I)C(=O)O` (stereo not given) [IOPANOIC ACID] as the compound, how does the Concentration read?
Its Concentration is 78.4.

Which Concentration does the source give for `Nc1c(I)cc(I)c(CC(=O)O)c1I` here?
The Concentration was 83.6.

System: Rattus norvegicus
Assay: Distribution of radioactivity of radiolabeled compound in liver of female rats 5 minutes after intravenous administration
Type: ADME, organism-based
Conditions: in vivo

With `CCC(Cc1c(I)cc(I)c(N)c1I)C(=O)O` (stereo not given) [IOPANOIC ACID] as the compound, how does the Dose read?
The Dose was 1.64%.

`Nc1c(I)cc(I)c(CC(=O)O)c1I` was tested. Which Dose did it give?
The Dose was 0.87%.

System: Rattus norvegicus
Assay: Polyacrylamide Gel Electrophoresis (PAGE) analysis of rat plasma 5 min after intravenous administration of radiolabeled compound concentration of albumin
Type: functional, organism-based
Conditions: not given
Summary of the method: as §2

For `Nc1c(I)cc(I)c(CC(=O)O)c1I`, which Concentration is on record?
Its Concentration is 76.

System: Rattus norvegicus
Assay: Polyacrylamide Gel Electrophoresis (PAGE) analysis of rat plasma 5 minutes after intravenous administration of radiolabeled compound in low-density lipoprotein
Type: functional, organism-based
Conditions: not given
Summary of the method: as §1

Which Concentration does the source give for `CCC(Cc1c(I)cc(I)c(N)c1I)C(=O)O` (stereo not given) [IOPANOIC ACID] here?
Its Concentration is 0.5%.

`Nc1c(I)cc(I)c(CC(=O)O)c1I` was tested. Which Concentration did it give?
The Concentration was 1%.

System: Rattus norvegicus
Assay: Polyacrylamide Gel Electrophoresis (PAGE) analysis of rat plasma 5 minutes after intravenous administration of radiolabeled compound in high density lipoprotein
Type: functional, organism-based
Conditions: not given
Summary of the method: as §1

How did the Concentration turn out when `CCC(Cc1c(I)cc(I)c(N)c1I)C(=O)O` (stereo not given) [IOPANOIC ACID] was run?
Its Concentration is 19.8.

System: Rattus norvegicus
Assay: Distribution of radioactivity of radiolabeled compound in lung of female rats 5 minutes after intravenous administration
Type: ADME, organism-based
Conditions: in vivo

With `CCC(Cc1c(I)cc(I)c(N)c1I)C(=O)O` (stereo not given) [IOPANOIC ACID] as the compound, how does the Dose read?
Its Dose is 0.81%.

Which Dose does the source give for `Nc1c(I)cc(I)c(CC(=O)O)c1I` here?
The Dose was 1.49%.

System: Rattus norvegicus
Assay: Distribution of radioactivity of radiolabeled compound in kidney of female rats 30 minutes after intravenous administration
Type: ADME, organism-based
Conditions: in vivo, 0.5 h

`CCC(Cc1c(I)cc(I)c(N)c1I)C(=O)O` (stereo not given) [IOPANOIC ACID] was tested. Which Dose did it give?
The Dose was 0.52%.

How did the Dose turn out when `Nc1c(I)cc(I)c(CC(=O)O)c1I` was run?
Its Dose is 5.82%.

System: Rattus norvegicus
Assay: Polyacrylamide Gel Electrophoresis (PAGE) analysis of rat plasma 30 min after intravenous administration of radiolabeled compound ( below albumin )
Type: functional, organism-based
Conditions: not given
Summary of the method: as §2

How did the Concentration turn out when `CCC(Cc1c(I)cc(I)c(N)c1I)C(=O)O` (stereo not given) [IOPANOIC ACID] was run?
The Concentration was 6.7%.

System: Rattus norvegicus
Assay: Distribution of radioactivity of radiolabeled compound in heart of female rats 5 minutes after intravenous administration
Type: ADME, organism-based
Conditions: in vivo

Which Dose does the source give for `CCC(Cc1c(I)cc(I)c(N)c1I)C(=O)O` (stereo not given) [IOPANOIC ACID] here?
Its Dose is 0.74%.

How did the Dose turn out when `Nc1c(I)cc(I)c(CC(=O)O)c1I` was run?
Its Dose is 1.09%.

System: Rattus norvegicus
Assay: Polyacrylamide Gel Electrophoresis (PAGE) analysis of rat plasma 5 min after intravenous administration of radiolabeled compound in albumin
Type: functional, organism-based
Conditions: not given
Summary of the method: as §2

For `CCC(Cc1c(I)cc(I)c(N)c1I)C(=O)O` (stereo not given) [IOPANOIC ACID], which Concentration is on record?
Its Concentration is 77.5.
